Reference: ChEMBL document CHEMBL1122814, “Selective thromboxane synthetase inhibitors. 1. 1-[(Aryloxy)alkyl]-1H-imidazoles” (J Med Chem, 1985)

Molecular target: T1, Cytochrome P450 11B1, mitochondrial (Rattus norvegicus, UniProt P15393)
T1 sequence (P15393 whole entry): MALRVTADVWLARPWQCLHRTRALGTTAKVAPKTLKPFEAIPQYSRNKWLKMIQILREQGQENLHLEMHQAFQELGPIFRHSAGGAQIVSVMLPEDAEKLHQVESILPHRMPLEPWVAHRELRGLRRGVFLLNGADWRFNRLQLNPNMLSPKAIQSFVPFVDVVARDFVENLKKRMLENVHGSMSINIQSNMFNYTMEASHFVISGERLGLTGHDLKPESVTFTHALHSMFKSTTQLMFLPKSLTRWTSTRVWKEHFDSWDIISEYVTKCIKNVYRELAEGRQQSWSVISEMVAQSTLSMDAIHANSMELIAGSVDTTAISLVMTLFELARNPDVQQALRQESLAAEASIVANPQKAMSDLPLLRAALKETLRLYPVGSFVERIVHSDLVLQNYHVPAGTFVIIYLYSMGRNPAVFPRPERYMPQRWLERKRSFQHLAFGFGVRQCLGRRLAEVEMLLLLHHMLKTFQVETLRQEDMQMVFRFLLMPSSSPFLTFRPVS
Experiment: Inhibition of rat adrenal 11-beta-hydroxylase
Conditions: not given
Method in brief: (§1)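 Washed adrenal mitochondria from three male Charles River rats, used within 30 min. Incubated at 37 °C, pH 7.4 (HEPES/sucrose/MgCl2/KH2PO4/malate) with 50 μM [14C]-11-deoxycorticosterone and test drug, 5-min preincubation then 10 min with mitochondria. Extracted into CH2Cl2. Substrate and corticosterone separated by silica TLC and counted by scintillation.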

| IC50 [µM] | Structure (SMILES) |
| --- | --- |
| 2 | CC(C)c1[nH]c2ccccc2c1Cn1ccnc1 |
| 10 | NC(=O)c1ccc(OCCn2ccnc2)cc1 |
| > 100 | O=C(O)c1cccc(OCCn2ccnc2)c1 |
| > 100 | O=C(O)COc1ccc(OCCn2ccnc2)cc1 |
| > 100 | NC(=O)COc1ccc(OCCn2ccnc2)cc1 |
| > 100 | O=C(O)c1ccc(OCCn2ccnc2)cc1 [DAZOXIBEN] |

Molecular target: T2, Thromboxane-A synthase (Homo sapiens, UniProt P24557)
T2 sequence (P24557 whole entry): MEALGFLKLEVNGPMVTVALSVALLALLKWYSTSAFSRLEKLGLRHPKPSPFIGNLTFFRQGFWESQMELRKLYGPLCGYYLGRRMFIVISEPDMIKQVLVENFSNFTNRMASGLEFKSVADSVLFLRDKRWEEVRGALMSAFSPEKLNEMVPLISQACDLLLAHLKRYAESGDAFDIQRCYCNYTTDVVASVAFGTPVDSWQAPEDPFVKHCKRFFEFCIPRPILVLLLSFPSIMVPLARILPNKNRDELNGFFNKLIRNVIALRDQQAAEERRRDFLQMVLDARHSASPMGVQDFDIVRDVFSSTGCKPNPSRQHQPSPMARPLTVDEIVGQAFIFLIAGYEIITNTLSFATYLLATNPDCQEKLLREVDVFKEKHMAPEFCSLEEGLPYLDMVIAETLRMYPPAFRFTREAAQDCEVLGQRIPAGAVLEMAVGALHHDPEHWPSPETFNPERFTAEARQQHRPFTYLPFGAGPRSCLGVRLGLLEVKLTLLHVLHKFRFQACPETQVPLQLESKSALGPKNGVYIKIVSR
Experiment: Inhibitory activity against thromboxane A2 synthetase
Conditions: not given
Method in brief: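 Human platelet microsomes, cyclooxygenase inactivated with 30 μM indomethacin (30 min, 0 °C). Compound preincubated 2 min on ice, pH 7.8 phosphate. Then 1 min on ice with freshly made PGH2 (from 0.1 mM arachidonic acid and ram seminal vesicle microsomes). Stopped with EtOH. TxB2 measured by RIA in triplicate; dose-response curves over several concentrations.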

| IC50 [µM] | Structure (SMILES) |
| --- | --- |
| 3.5 | N#Cc1cccc(OCCn2ccnc2)c1 |
| 0.015 | CC(C)c1[nH]c2ccccc2c1Cn1ccnc1 |
| 0.66 | c1ccc(OCCn2ccnc2)cc1 |
| > 10 | O=C(O)Cc1ccccc1OCCn1ccnc1 |
| 1.1 | CN(C)C(=O)c1ccc(OCCn2ccnc2)cc1 |
| 0.86 | CNC(=O)c1ccc(OCCn2ccnc2)cc1 |
| 0.056 | NC(=O)c1ccc(OCCn2ccnc2)cc1 |
| 3 | CCOC(=O)c1ccc(OCCCn2ccnc2)cc1 |
| 0.032 | O=C(O)Cc1ccc(OCCn2ccnc2)cc1 |
| 0.61 | CCOC(=O)COc1ccc(OCCn2ccnc2)cc1 |
| 13 | N#Cc1ccc(OCCn2ccnc2)cc1 |
| 0.84 | NC(=O)Nc1ccc(OCCn2ccnc2)cc1 |
| 22 | NC(=O)c1ccccc1OCCn1ccnc1 |
| 0.53 | O=C(O)c1cccc(OCCn2ccnc2)c1 |
| > 10 | O=C(O)c1ccccc1OCCn1ccnc1 |
| 0.015 | c1cn(CCOc2ccc(-c3nnn[nH]3)cc2)cn1 |
| > 50 | Nc1ccc(OCCn2ccnc2)cc1 |
| 4 | CC(=O)Nc1ccc(OCCn2ccnc2)cc1 |
| 0.027 | O=C(O)c1ccc(OCCCn2ccnc2)cc1 |
| 4.4 | CCOC(=O)c1ccccc1OCCn1ccnc1 |
| 2 | CCOC(=O)Cc1ccccc1OCCn1ccnc1 |
| 0.18 | O=C(NC(=O)c1ccc(OCCn2ccnc2)cc1)c1ccccc1 |
| 0.095 | O=C(O)COc1ccc(OCCn2ccnc2)cc1 |
| > 50 | O=[N+]([O-])c1ccc(OCCn2ccnc2)cc1 |
| 2.9 | CCOC(=O)Cc1ccc(OCCn2ccnc2)cc1 |
| > 50 | NS(=O)(=O)c1ccc(OCCn2ccnc2)cc1 |
| 1.8 | NC(=O)Cc1ccc(OCCn2ccnc2)cc1 |
| 0.63 | CC(=O)NC(=O)c1ccc(OCCn2ccnc2)cc1 |
| 0.85 | NC(=O)COc1ccc(OCCn2ccnc2)cc1 |
| > 100 | COc1ccc2c(c1)c(CC(=O)O)c(C)n2C(=O)c1ccc(Cl)cc1 [INDOMETHACIN] |

| Structure (SMILES) | IC50 [µM] |
| --- | --- |
| c1c[nH]cn1 [IMIDAZOLE] | 670 |

Molecular target: T3, 11-beta-hydroxylase (Cytochrome P450 11B1, mitochondrial) (Rattus norvegicus, UniProt P15393)
T3 sequence (P15393 whole entry): T1 sequence (P15393 whole entry)
Experiment: Inhibition of rat adrenal 11-beta-hydroxylase at 10e-5 M
Conditions: rat adrenal 11-beta-hydroxylase (adrenal enzyme preparation)
Method in brief: as §1

| inhibition at 0.0001 M [%] | Structure (SMILES) |
| --- | --- |
| 72 | c1ccc(OCCn2ccnc2)cc1 |
